PMI act satM6P – human PMI activators, high substrate, primary screen, biochemical, fluorescence intensity, near-saturating mannose 6-phosphate; hit rate 0.34% among 190,000; coupled PMI enzyme assay, resazurin fluorescence, 20 min; hits give high values; 1 = untreated enzyme, 0 = substrate-free blank; activation factor at 20 µM; AID 1216, 2008; Mannose-6-phosphate isomerase (Homo sapiens), P34949;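 active means activation factor of 2 or more at 20 µM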
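test system = human PMI in coupled enzyme assay | medium = HEPES-buffered pH 7.4 with magnesium and detergent | also added = 1.0 mM mannose-6-phosphate substrate with 0.22 mM NADP+ | compound = 20 µM single dose | times = 20 min incubation at room temperature | measured by = resorufin fluorescence (Ex 544/Em 590 nm) from resazurin via diaphorase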
PMI activator – activators of human PMI, primary screen, biochemical, fluorescence intensity, near-Km mannose 6-phosphate | activation factor at 20 µM | Mannose-6-phosphate isomerase (Homo sapiens), P34949 | purified human PMI, coupled resazurin fluorescence, 20 min; hits give high values; 1 = vehicle control, 0 substrate-free wells | hit rate 0.005% among 190,000;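 active means activation factor of 2 or more at 20 µM, relative to plate controls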
TNAP act hiacc – TNAP activators at high phosphate acceptor level, primary screen, biochemical, luminescence, uHTS. purified TNAP, CDP-star luminescence, 1 M DEA, 30 min; hits give high values; 0 = EDTA background, 1 = DMSO-only activity. activation factor at 20 µM. Alkaline phosphatase, tissue-nonspecific isozyme (Homo sapiens), P05186. 200,000 tested, under 10 active;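 active means activation factor at least 2 at 20 µM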
Target sequence (P05186 whole entry, looked up): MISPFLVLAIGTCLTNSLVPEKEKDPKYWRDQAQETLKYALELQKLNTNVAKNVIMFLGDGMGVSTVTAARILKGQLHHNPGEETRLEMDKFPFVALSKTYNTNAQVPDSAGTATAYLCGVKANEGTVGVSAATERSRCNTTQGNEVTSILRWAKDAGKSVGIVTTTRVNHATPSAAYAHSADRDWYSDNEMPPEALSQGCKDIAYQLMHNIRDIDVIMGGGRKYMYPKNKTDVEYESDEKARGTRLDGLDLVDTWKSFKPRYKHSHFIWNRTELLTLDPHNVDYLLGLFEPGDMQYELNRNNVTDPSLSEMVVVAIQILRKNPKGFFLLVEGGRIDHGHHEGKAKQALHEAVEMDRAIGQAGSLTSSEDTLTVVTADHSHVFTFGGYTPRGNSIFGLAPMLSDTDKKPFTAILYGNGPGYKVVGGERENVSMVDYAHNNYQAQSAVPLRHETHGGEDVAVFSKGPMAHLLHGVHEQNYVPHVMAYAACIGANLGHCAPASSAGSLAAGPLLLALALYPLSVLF
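Dosing: 20 µM single point. System: human TNAP. Amount: TNAP 1/800 final. Incubation: 30 min, room temperature. Read-out: TNAP activation factor scaled between EDTA and DMSO control wells. Signal: luminescence from CDP-star hydrolysis. Medium: 1 M DEA, pH 9.8, Mg2+, Zn2+. Control set: EDTA negative control, DMSO positive control.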
TNAP inh hi DEA – human TNAP enzyme inhibitors, primary screen, biochemical, luminescent, high phosphate acceptor level, uHTS. Alkaline phosphatase, tissue-nonspecific isozyme (Homo sapiens), P05186. purified TNAP, CDP-star luminescence, 1 M DEA. inhibition, % at 20 µM. hit rate 0.03% among 200,000. AID 1135, 2008;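 active means over 50% inhibition of tissue-nonspecific alkaline phosphatase at 20 µM in the single-dose screen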
TNAP inh noacc – human TNAP enzyme inhibitors, primary screen, biochemical, luminescent, no phosphate acceptor, uHTS; Alkaline phosphatase, tissue-nonspecific isozyme (Homo sapiens), P05186; inhibition, % at 20 µM; hit rate 0.26% among 200,000; AID 1012, 2008; purified TNAP, CDP-star luminescence, 30 min;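 active means tissue-nonspecific alkaline phosphatase inhibition above about 50% at 20 µM in the single-dose screen, limit read from the data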
Large screens that a line does not name were inactive. Rows were chosen to be rich in hits. Some 0.62% of all compounds tested hit in one or more screens of this group.

CCOc1cc(/C=N/Nc2cccc(C(=O)O)c2)ccc1OC(=O)c1ccccc1	PMI act satM6P 2.3
CCS(=O)(=O)n1nc(-c2ccc(Cl)cc2)nc1SCc1ccccc1	TNAP inh noacc 62
O=C1c2ccccc2C(=O)N1c1n[nH]c(CCc2ccccc2)n1	TNAP inh noacc 57.2
O=C(CCN1C(=O)S/C(=C/c2ccc(Cl)cc2)C1=O)N1CCOCC1	none
CCOC(=O)N1CCC(NC(=O)CCC(=O)N2CCOc3ccc(Cl)cc32)CC1	none
CN=C1SC(CC(=O)Nc2ccc(F)cc2F)C(=O)N1/N=C/c1ccc(OC(F)F)c(OC)c1 (centres undefined)	none
CSCc1nc2scc(-c3ccccc3)c2c(=O)[nH]1	none
Cc1cccc(/C=N/n2c(-c3ccccn3)n[nH]c2=S)c1	TNAP inh noacc 53.5
CCn1cc(S(=O)(=O)Nc2cc(F)ccc2C)cn1	none
O=C(c1ccccc1)c1c[nH]c(C(=O)NNc2ccccc2)c1	PMI act satM6P 2.3
CC(C)c1ccc2nc3sc(C(=O)N4CCc5ccccc5C4)c(N)c3cc2c1	none
CCc1ccc(-c2cc(C(=O)N/N=C/c3c[nH]c4ccccc34)[nH]n2)cc1	none
NS(=O)(=O)c1cccc(NC(=O)CSc2nc3ccc(Cl)cc3[nH]2)c1	TNAP inh noacc 66.9
O=C(CSc1n[nH]c(-c2ccccc2Br)n1)NCCN1C(=O)CSC1=O	TNAP inh noacc 84
O=C(NCCNC(=O)c1ccc([N+](=O)[O-])cc1)c1ccncc1	none
Cc1cc(NC(=O)COC(=O)c2n[nH]c3ccccc23)no1	TNAP inh noacc 52
CC(C)CCNC(=O)C(C)N(C(=O)c1snc(C(N)=O)c1N)c1cnc2ccccc2c1 (centres undefined)	TNAP inh noacc 61.9
CCCN1CCc2c(sc(NC(=S)NC(=O)c3ccccc3)c2C#N)C1	PMI act satM6P 2
Cn1nnnc1SCC(=O)NC1CCCc2ccccc21 (centres undefined)	none
CCn1c(SCC(=O)Nc2sc3c(c2C#N)CCC(C(C)(C)C)C3)nnc1-c1ccco1 (centres undefined)	none
O=C(CCc1n[nH]c(=O)[nH]c1=O)Nc1cccc([N+](=O)[O-])c1	none
CSc1sc2ccccc2[n+]1CCCS(=O)(=O)[O-]	PMI act satM6P 2
COc1ccc(/C=N/NC(=O)c2cc(C34CC5CC(CC(C5)C3)C4)[nH]n2)cc1OC	TNAP inh noacc 86
Cc1[nH]nc2c1C(=O)CC(C)(C)C2	TNAP inh noacc 55
c1ccc(-c2n[nH]c3ccccc23)cc1	TNAP inh noacc 90
CS/C(N)=N/N=C/c1ccc([N+](=O)[O-])cc1	PMI act satM6P 2.5
O=C(CCCN1C(=O)c2ccccc2C1=O)Nc1ccc2c(c1)OCCO2	none
COc1ccc(-n2c3c(cc(C(=O)NNc4ccccc4)c2=O)C(=O)CC(C)(C)C3)cc1	PMI act satM6P 2.1
O=C(CSc1n[nH]c(-c2ccccc2Br)n1)NC(=O)NCc1ccco1	TNAP inh noacc 82
CC(C)(C)C(=O)CNCC(=O)C(C)(C)C	PMI act satM6P 2.1
CN(C)c1ccc(/C=C(/C(=O)c2ccc(Cl)cc2Cl)n2cncn2)cc1	TNAP inh hi DEA 55
CSc1cccc(-n2cc(-c3ccc4c(c3)OCO4)[nH]c2=O)c1	PMI act satM6P 2.1
Clc1ccc(/C(Cc2nc3ccccc3[nH]2)=N\Nc2ccccc2)cc1	PMI act satM6P 3
COc1ccc(Cc2nnc(N=Nc3c(O)[nH]c4ccc(Br)cc34)[nH]c2=O)cc1	TNAP inh noacc 52.8
CNC(=O)CS(=O)CC(=O)Nc1cc(OCCOC)c(Cl)cc1Cl (centres undefined)	none
CCCCc1nc(SCC(=O)Nc2ncccn2)n[nH]1	TNAP inh noacc 58.4
O=C(O)c1cccc(N/N=C/c2cc(Br)cc(Br)c2O)c1	none
c1ccc(Cn2nnnc2C(c2ccccc2)N2CCN(c3nc4ccccc4s3)CC2)cc1 (centres undefined)	none
COc1ccc(-n2c3c(cc(C(=O)N4CCN(CCO)CC4)c2=O)C(=O)CC(C)(C)C3)cc1	none
O=C(O)CCN1C(=O)CC(N2C(=O)/C(=C/c3ccc(Cl)cc3)SC2=S)C1=O (centres undefined)	TNAP inh noacc 63.5
Cc1ccc(C)c(N2CCN(C(c3ccncc3)c3nnnn3Cc3ccccc3)CC2)c1 (centres undefined)	PMI act satM6P 2.2
C/C(=N/NC(=O)c1ccoc1C)c1cccc(NC(=O)C2CC2)c1	none
COc1ccc(-c2[nH]ncc2CNCc2cc(C)n(C)n2)c(F)c1	TNAP inh noacc 68
Cc1cc(C)cc(-c2nnc(SCc3ccc(C(=O)O)cc3)o2)c1	none (no result: PMI act satM6P, PMI activator)
COc1ccc([N+](=O)[O-])cc1NC(=O)c1cn(-c2ccc(Cl)cc2)c(=O)c2ccccc12	none
CN(C)c1ccc(/C=C/c2ccc3c4ccccc4ccc3[n+]2-c2ccccc2)cc1	TNAP inh hi DEA 69, TNAP inh noacc 74
O=C(CN1C(=O)C2CCCCC2C1=O)N1CCN(c2ccc(F)cc2)CC1 (centres undefined)	none
CC(C)(C)C(=O)Cn1nc(Cl)nc1Cl	none
Oc1cc2c(cc1O)C1c3ccc(O)c(O)c3OCC1(O)C2 (centres undefined)	TNAP inh noacc 86.7
O=C1OCC2=C1C(c1ccc(F)cc1)CC(=O)N2c1ccccc1 (centres undefined)	none
O=C1C2C3C=CC(C3)C2C(=O)N1c1n[nH]c(CCc2ccccc2)n1 (centres undefined)	TNAP inh noacc 68.0
CC1CCCCN1C(=O)COC(=O)c1n[nH]c2ccccc12 (centres undefined)	TNAP inh noacc 55.2
O=C(Nc1nc2c(s1)CN(Cc1ccccc1)CC2)C1CCC1	none
CCn1cc(CNCc2cn(C)nc2-c2ccc(C3CCCCC3)cc2)cn1	none
Cc1cc(C)nc(NC(=O)c2ccc(COc3ccccc3Cl)cc2)c1	none
CN1CCN(Cc2cn[nH]c2-c2ccc(F)cc2F)[C@@H](c2ccccc2)C1	none
COc1cc(/C=N\NC(=O)c2ccc(=O)[nH]n2)cc(OC)c1OC	none
O=C(NC1CCCCC1)C(c1cccnc1)N(C(=O)CCl)c1cccc(Cl)c1 (centres undefined)	none
CCc1ccc2nc3n[nH]c(N)c3cc2c1	none
CC(C)n1c(-c2ccccc2F)n[nH]c1=S	TNAP inh noacc 69
O=C(c1n[nH]c2ccccc12)N1CCOCC1	none
CCOC(=O)N/N=C\C=C\c1ccc2c(c1)OCO2	none
Cc1ccc(N/N=C(\C#N)C(N)=S)cc1C	PMI act satM6P 2.1

Bioassay records (PubChem)
